# Hit rate of the full screen: of about 340,000 compounds, about 1,100 (0.32%) were called active.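 How the source made its calls: active means inhibition above a set limit, near 3 SD of compounds lacking own fluorescence (cut at about 54% in these data); inactive means the rest.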 The entries come from a sample that favours actives as a whole.
# Tested on: beta-arrestin 1 C-terminal peptide binding to AP2 beta2-adaptin appendage (human)
# Experiment: blockers of arrestin peptide association with AP2 adaptin – biochemical, GPCR trafficking, flow cytometry, primary screen (AID 504490);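 further: plate controls were DMSO wells for no effect and 5 µM unlabelled arrestin peptide for full effect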
# Details: FITC-arrestin peptide / GST-AP2 beads, at 10 µM, hits give high values, AP2 beta2 appendage carries R879A mutation
# Procedure, shortened: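 System: GST-AP2 R879A glutathione beads. Medium: PBS with 0.05% Tween 20 and 0.1% BSA. Also added: FITC-arrestin peptide, 50 nM. Incubation: 12 min plus 1 h, RT. Measured by: high-throughput flow cytometry of beads, ex 488, em 535 nm. Evaluation: percent drop in bead-associated FITC signal.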
row,SMILES,inhibition
1,CN(C)c1ccc(Nc2c3c4c(cccc4n(C)c2=O)C(=O)c2ccccc2-3)cc1,63.5% (active)
2,COc1cc(Cl)ccc1OCc1cc(C(=O)N(C)CCc2c(C)n[nH]c2C)no1,-14.3% (inactive)
3,Cc1ccccc1Cn1c2ccccc2c2cnn(CC(=O)NCc3ccco3)c(=O)c21,-0.8% (inactive)
4,COc1ccc(/C=C2\SC(=S)N(CCC(=O)Nc3ccccn3)C2=O)cc1OC,73.7% (active)
5,Cc1ccc(S(=O)(=O)N2CCCCC2)cc1NC(=O)CCNC(=O)c1ccccc1,2.03% (inactive)
6,O=C(Nc1ccccc1)N1CCN(C2c3ccccc3-c3ccccc32)CC1,-3.43% (inactive)
7,O=C(C1CCCN1S(=O)(=O)c1ccc(Br)cc1)N1CCOCC1 (stereo not given),-2.49% (inactive)
8,O=C(NNC(=O)C1C2CCC(C2)C1C(=O)O)c1ccc(Cl)cc1 (stereo not given),10.1% (inactive)
9,Cn1c(=O)c2c(nc(N/N=C/c3cccs3)n2Cc2ccc(Br)cc2)n(C)c1=O,70.5% (active)
10,O=C1N(Cc2ccc3c(c2)OCO3)c2ccccc2C1(O)c1c[nH]c2ccccc12 (stereo not given),2.95% (inactive)
11,CC(Oc1ccccc1)C(=O)NN1Cc2ccccc2C1=N (stereo not given),59.1% (active)
12,O=C(Cc1cccs1)Nc1nnc(SCc2ccc(F)cc2)s1,0.35% (inactive)
13,N#CCCN(C(=O)COC(=O)c1ccc(S(=O)(=O)N2CCCCCC2)cc1)c1ccccc1,-3.59% (inactive)
14,Cc1ccc(C)c(Cn2cnc3c(oc4ccccc43)c2=O)c1,29.7% (inactive)
15,COc1ccc(S(=O)(=O)Nc2cccc3c2O[C@H](CN(C)S(=O)(=O)c2ccc(OC)cc2)[C@@H](C)CN([C@H](C)CO)C3=O)cc1,-15.4% (inactive)
16,CC(=O)c1cccc(OCC(=O)OCC(=O)Nc2cc(S(=O)(=O)N3CCCCC3)ccc2C)c1,38.5% (inactive)
17,COc1ccccc1CNC(=O)c1cc(=O)c2ccccc2o1,2.61% (inactive)
18,Cn1ccsc1=NC(=O)c1cc(S(=O)(=O)N2CCOCC2)ccc1Cl,-5.18% (inactive)

row,SMILES,inhibition
1,O=S(=O)(/N=C(/Nc1ccccn1)c1ccccc1)c1ccc(Cl)cc1,2.67% (inactive)
2,COc1ccc(C2NC(=O)c3ccccc3N2)cc1 (stereo not given),26.1% (inactive)
3,NS(=O)(=O)c1ccc2nc(NC(=O)C3=COCCO3)sc2c1,58.1% (active)
4,CN(CCc1cn[nH]c1)C(=O)CC1C(=O)NCCN1Cc1cccc(Oc2ccccc2)c1 (stereo not given),9% (inactive)
5,O=C(COc1ccc(F)cc1Br)NCC1COc2ccccc2O1 (stereo not given),0.24% (inactive)
6,O=C(O)c1ccccc1NC(=S)NC(NC(=O)c1ccccc1[N+](=O)[O-])C(Cl)(Cl)Cl (stereo not given),0.7% (inactive)
7,Cc1ccc(NC(=O)CN2C(=O)NC(C)(c3ccc(Cl)cc3)C2=O)c(Br)c1 (stereo not given),-0.27% (inactive)
8,CC(NC(=O)C(=O)N/N=C/c1ccc(Cl)cc1)c1ccccc1 (stereo not given),6.57% (inactive)
9,COc1ccccc1CNC(=O)COC(=O)c1cccs1,-6.34% (inactive)
10,Cc1ccc(S(=O)(=O)N2CCN(C(=O)N3CCOCC3)CC2)c(C)c1,17.1% (inactive)
11,CC(Oc1ccccc1)C(=O)Nc1c2c(nn1-c1ccccc1)CS(=O)C2 (stereo not given),4.67% (inactive)
12,O=S(=O)(c1ccccc1)N(Cc1cccc(F)c1)c1ccccc1,6.33% (inactive)
13,Cn1cc(CCC(=O)N2CCCC(C(=O)c3ccc(C(C)(C)C)cc3)C2)cn1 (stereo not given),5.89% (inactive)
14,O=C(NNc1cc(Cl)cc(Cl)c1)c1c(F)cccc1Cl,-11.9% (inactive)
15,CCCc1ccc(-c2csc(NC(=O)Cc3cccs3)n2)cc1,86.3% (active)
16,CN1C(=O)/C(=C/c2ccco2)SC1=Nc1cccc(C(=O)O)c1,62.3% (active)
17,CCN(CC(=O)NCc1ccco1)S(=O)(=O)c1ccc(F)cc1,24.4% (inactive)

# — PubChem BioAssay AID504490 (NMMLSC, 2011)
